# In the library only some 2.3% were active in any assay of this set; here they are far more common.
# TDP2 inh = blocks human TDP2 phosphodiesterase activity | O95551 | recombinant TDP2, T5PNP hydrolysis, p-nitrophenol absorbance 415 nm | inhibition, % at 12.8 µM | 0.34% of 370,000 active;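 active = inhibition above the mean of all tested compounds plus 3 SD, set per campaign, cut at about 25% in these data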;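 also: 0% = DMSO with enzyme and 100% = buffer with substrate but no TDP2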
#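 Test system: human TDP2 enzyme; Input: 120 nM TDP2 per well; Buffer or medium: Mg2+-containing Tris-HCl buffer, pH 7.5; Reagent: 5 mM T5PNP; Dosing: 12.8 µM single point, 1% DMSO; Incubation: reaction 2 h, 37 °C; Detection: p-Nitrophenol epi absorbance; Read-out: % inhibition relative to enzyme-containing and enzyme-free wells; Replicates: single well per compound.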
# PAFAH1B3 inh = blocks human PAF acetylhydrolase 1B catalytic subunit 3; Q15102; recombinant PAFAH1B3, FP-rhodamine probe, fluorescence polarization; inhibition, % at 3.39 µM; 0.28% of 340,000 active; AID 492972;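 active = inhibition above the screen-wide average of all tested compounds plus 3 SD, cut at about 25% in these data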;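 also: 0% = enzyme with DMSO only and 100% = wells lacking PAFAH1B3 protein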
# PAFAH2 FP inh = PAFAH2 (human) inhibition; AID 492956; 0.99% of 340,000 active; recombinant PAFAH2, FP-rhodamine activity probe, fluorescence polarization; inhibition, % at 3.39 µM;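 active = inhibition above the mean over all tested compounds plus 3 SD, cut at about 30% in these data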;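 also: inhibitors block probe labeling of enzyme so polarization drops; 0% = enzyme with DMSO and 100% = wells lacking PAFAH2 protein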
# Apaf1 inhib = human Apaf-1 inhibition. inhibition, % at 20 µM. 0.71% of 330,000 active. O14727. AID 489030. reconstituted apoptosome caspase-3 activity, DEVD-Rh110 fluorescence; active = inhibition of at least 40% at 20 µM;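 also: plate controls were DMSO wells for no effect and DEVD-CHO caspase inhibitor wells for full effect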
# Target sequence (O14727 whole entry, looked up): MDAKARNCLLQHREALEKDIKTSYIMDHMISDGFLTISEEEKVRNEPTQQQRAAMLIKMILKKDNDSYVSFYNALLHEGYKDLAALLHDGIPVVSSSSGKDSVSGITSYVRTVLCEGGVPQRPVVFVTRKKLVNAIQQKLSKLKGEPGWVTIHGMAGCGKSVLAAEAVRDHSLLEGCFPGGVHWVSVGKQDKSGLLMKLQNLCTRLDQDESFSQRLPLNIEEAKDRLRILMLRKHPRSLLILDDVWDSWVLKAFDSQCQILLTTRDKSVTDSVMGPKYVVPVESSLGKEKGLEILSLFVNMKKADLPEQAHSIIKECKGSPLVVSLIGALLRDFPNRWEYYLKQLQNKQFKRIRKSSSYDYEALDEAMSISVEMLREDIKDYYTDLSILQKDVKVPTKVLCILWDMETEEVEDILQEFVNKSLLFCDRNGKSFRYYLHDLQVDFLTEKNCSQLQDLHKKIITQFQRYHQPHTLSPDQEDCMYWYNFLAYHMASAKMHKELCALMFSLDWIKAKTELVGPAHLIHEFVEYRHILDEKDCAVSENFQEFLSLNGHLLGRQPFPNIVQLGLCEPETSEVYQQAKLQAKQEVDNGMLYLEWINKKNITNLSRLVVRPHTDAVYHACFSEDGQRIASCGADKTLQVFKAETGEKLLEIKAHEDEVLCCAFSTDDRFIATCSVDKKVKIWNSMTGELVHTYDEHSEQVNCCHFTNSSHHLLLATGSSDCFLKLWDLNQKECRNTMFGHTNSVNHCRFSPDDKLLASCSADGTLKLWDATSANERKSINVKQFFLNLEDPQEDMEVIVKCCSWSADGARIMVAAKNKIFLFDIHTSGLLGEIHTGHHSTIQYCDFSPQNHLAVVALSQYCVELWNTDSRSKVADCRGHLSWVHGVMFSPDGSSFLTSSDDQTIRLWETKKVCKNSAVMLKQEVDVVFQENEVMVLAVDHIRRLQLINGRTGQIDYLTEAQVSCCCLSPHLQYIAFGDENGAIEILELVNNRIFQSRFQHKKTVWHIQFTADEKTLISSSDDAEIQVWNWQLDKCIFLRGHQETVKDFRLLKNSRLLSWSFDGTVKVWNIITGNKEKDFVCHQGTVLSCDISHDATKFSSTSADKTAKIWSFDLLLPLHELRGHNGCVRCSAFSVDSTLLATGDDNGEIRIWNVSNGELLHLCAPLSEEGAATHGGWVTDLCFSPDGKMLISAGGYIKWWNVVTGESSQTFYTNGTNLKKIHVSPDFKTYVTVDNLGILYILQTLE
#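 Material: reconstituted apoptosome with Apaf-1, cytochrome c, caspase-9, procaspase-3, dATP; medium: pH 7.5 Hepes buffer with CHAPS, BSA, DTT; also added: cytochrome c and DEVD-Rh110 substrate; timing: 30 min plus 50 min, RT; signal: Rh110 fluorescence intensity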
# PAFAH1B2 inh = blocks human PAF acetylhydrolase 1b catalytic subunit 2; P68402; recombinant PAFAH1B2, FP-rhodamine activity probe, fluorescence polarization; inhibition, % at 3.39 µM; 1.2% of 340,000 active; AID 492953;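 active = inhibition above the mean of all tested compounds plus 3 SD, cut at about 24% in these data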;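 also: 0% = enzyme with DMSO and 100% = wells lacking PAFAH1B2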
# PAFAH2 confirm = PAFAH2 (human) inhibition, confirmed; shares compounds with PAFAH2 FP inh; 65% of 2,300 active; inhibition, % at 3.39 µM; recombinant PAFAH2, FP-rhodamine activity probe, fluorescence polarization;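 active = mean inhibition over three repeats above a set limit taken from the earlier primary screen, cut at about 30% in these data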;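 also: inhibitor blocks binding of rhodamine activity probe so polarization falls; 0% = enzyme with DMSO and 100% = wells lacking PAFAH2 protein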
# The depositor's hits bear a star; x = no result shown.
SMILES,TDP2 inh,PAFAH1B3 inh,PAFAH2 FP inh,Apaf1 inhib,PAFAH1B2 inh,PAFAH2 confirm
COC(=O)C1CN(Cc2ccc(OC)cc2)CCS(=O)(=O)N1Cc1cn(CCOC(C)=O)nn1 (stereo unspecified),2,x,x,x,x,x
COc1ccc(CCNC(=O)Nc2ccc3c(c2)[C@]2(CC(=O)N(CC(C)C)C2c2ccccc2)C(=O)N3C)cc1OC (stereo partly specified),-5,x,x,x,x,x
CN(C)S(=O)(=O)c1cc(NC(=O)COC(=O)c2ccc3c(c2)OCO3)ccc1Cl,3,8,57*,x,4,78*
COC(=O)c1cccc(Cn2ccc3ccc(-c4ccc5ccn(C(=O)c6cccc(OC)c6)c5c4)cc32)c1,4,x,x,x,x,x
Cc1ccc(N2CCN(C(=O)CNS(=O)(=O)c3ccc(Br)s3)CC2C)cc1 (stereo unspecified),1,5,36*,-2,12,24
COC(=O)C1CN(Cc2ccccc2)CCS(=O)(=O)N1Cc1cn(Cc2cccc(Cl)c2)nn1 (stereo unspecified),1,x,x,x,x,x
O=C(COC(=O)CC1CCCC1)Nc1ccccc1[N+](=O)[O-],-13,2,57*,4,-2,51*
O=S(=O)(CC1NCc2cc(F)ccc21)NCc1ccccc1 (stereo unspecified),9,x,x,x,x,x
COc1ccc(-n2nc(C(=O)NCC(=O)NC3CCCCC3)c3ccccc3c2=O)c(OC)c1,-8,3,0,9,5,x
CCOC(=O)C1CCN(C(=O)c2ccc(C)o2)CC1,4,0,5,-9,4,x
Cc1cc(SCC(=O)N/N=C/c2ccc(O)cc2O)nc2ccccc12,-13,13,-1,-2,3,x
CCOC(=O)CCCNC(=O)OC1CC2CC1[C@H]1CCCCN1[C@H]2Cc1ccccc1 (stereo partly specified),-1,x,x,x,x,x
CC1CCCC(NC(=O)COC(=O)c2ccc(Cl)nc2)C1C (stereo unspecified),4,-7,33*,-9,0,24
CSCCC(NS(=O)(=O)c1ccc(Cl)cc1)C(=O)O (stereo unspecified),9,-1,35*,3,4,29
Cc1nc2cc(N3CCN(C)CC3)c(NC(=O)Cc3ccccc3)cc2c(=O)n1Cc1ccccc1,-12,6,42*,14,-3,27
C/C(CC(=O)Nc1ccc(N(C)C)cc1)=N\NC(=O)Cc1csc(N)n1,7,3,49*,2,3,7
c1cc2c3c(cccc3c1)NC1(CCCCC1)N2,14,2,-4,22,1,x
Cc1ccccc1NC(=O)COC(=O)CC1CCCC1,0,-1,43*,-6,4,29
Cc1cc(C)cc(NC(=O)COC(=O)c2ccc(CN3CCCC3=O)cc2)c1,-12,-2,86*,3,5,85*
Cc1ccccc1NC(=O)COC(=O)c1ccccc1SCC(=O)N1CCCC1,-5,-4,44*,-4,6,41*
O=C(O)c1cccc(S(=O)(=O)Nc2ccccc2Cl)c1,-4,-4,3,9,5,x
COc1ccc(S[C@]2(C(=O)N3CCOCC3)CC(=O)N[C@@H]2c2ccc(OC)cc2)cc1,-7,x,x,x,x,x
CCc1cc(=O)oc2c3c(cc(OCC(=O)NCCC(=O)O)c12)OC(C)(C)CC3,0,1,38*,-3,4,23
c1cn2c(NC3CCCCC3)c(-c3ccc(SC4CCCCC4)cc3)nc2cn1,-3,-6,10,38,4,x
O=C(ON=C1CCN(S(=O)(=O)c2ccccc2)CC1)c1cccc(Cl)c1,-5,9,82*,20,17,79*
SMILES,TDP2 inh,PAFAH1B3 inh,PAFAH2 FP inh,Apaf1 inhib,PAFAH1B2 inh,PAFAH2 confirm
O=C(Cn1c(=O)sc2ccccc21)Nc1ccc(O)cc1,-5,10,31*,-1,4,29
O=C(OCCCc1cc2ccccc2c(=O)o1)c1ccc2c(c1)OCO2,-4,0,38*,0,-2,15
COc1cccc(-c2sc3ccc(OC)cc3c2-c2ccc(O)cc2)c1,2,-6,-4,6,0,x
CN(C)CCCn1c(N)c(S(=O)(=O)c2ccccc2)c2nc3ccccc3nc21,-1,x,x,-13,x,x
CCCCS(=O)(=O)N1CCCc2nc(-c3ccc(F)cc3)ccc21,2,x,x,x,x,x
Cn1ccc(C(=O)OCC(=O)Nc2cccc(Cl)c2)n1,17,-1,83*,-5,-2,78*
CC(C)(C)C(=O)OC12CCCN(C1)/C(=C/c1ccccc1)C2 (stereo unspecified),-1,x,x,x,x,x
Clc1ccccc1-c1nnc2sc(-c3ccncc3)nn12,3,11,-4,2,-3,x
CCCNC(=O)COC(=O)c1ccc(Cl)c(S(=O)(=O)N2CCCC2)c1,4,-1,34*,-4,1,16
Cc1ccsc1C(=O)NNC(=O)c1csc(N2CCOCC2)n1,-7,4,8,-3,6,x
O=C(OCc1nnc(-c2ccccc2)o1)c1ccco1,-8,-1,45*,6,2,42*
N#Cc1c(NC(=O)CSc2ncccn2)oc(-c2ccccc2)c1-c1ccccc1,-6,6,1,7,12,x
Brc1cccc(C=Nc2cccc3ncccc23)c1,-1,-6,-8,-9,4,x
COc1ccccc1CC(=O)Nc1cc(Cl)ccc1O,3,4,83*,-5,4,80*
O=C(c1ccccc1OCc1ccccc1)N(Cc1ccccn1)CC1CCCO1 (stereo unspecified),0,x,x,x,x,x
CC(C)(C)c1ccc(S(=O)(=O)N2CCC(c3cn4ccccc4n3)CC2)cc1,-12,x,x,x,x,x
Cn1cccc1C(=O)NC(=O)COC(=O)c1ccc(O)cc1,4,2,52*,-5,0,45*
COc1ccc(/C=C/c2nc3ccccc3c(=O)o2)cc1,-5,3,62*,7,11,57*
O=C(c1ccc(COc2ccc(Cl)cc2Cl)o1)N1CCCC1,-6,-9,30*,18,6,29
O=C(COC(=O)c1cc(S(=O)(=O)N2CCOCC2)ccc1F)Nc1ccc2c(c1)OCO2,0,0,3,-6,-1,x
C=CCOC(=O)C1=C(C)NC(=O)NC1/C=C/c1ccccc1 (stereo unspecified),10,1,1,-3,-3,x
CC(=O)c1ccccc1NC(=O)COC(=O)/C=C/c1cccs1,0,4,53*,5,-2,39*
N/C(Cc1ccc([N+](=O)[O-])cc1)=N\OC(=O)c1ccccc1F,7,15,38*,-14,-2,23
CN(C)S(=O)(=O)c1ccc(C(=O)N2CCN(S(=O)(=O)c3cccs3)CC2)cc1,-2,-4,42*,-5,4,39*
COc1ccc(CCNC(=O)COC(=O)c2ccc(C)s2)cc1,2,4,56*,4,7,47*
CCOC(=O)[C@@]12CCCC=C1N(CCc1ccc(Cl)cc1)C(=O)[C@H]2CC(=O)N1CCOCC1,-2,x,x,x,x,x
